Data from article PMC8314423 (Journal of medicinal chemistry, 2018).

What was measured:
[1] = target: SOS1-mediated nucleotide exchange on RAS (Homo sapiens, UniProt Q07889); experiment: SOS1-mediated nucleotide exchange assay; format: biochemical
[2] = tested on: RAS-GTP levels in HeLa cells; experiment: RAS-GTP levels in HeLa cells; format: cell-based; settings: 10 min treatment; for change in RAS-GTP levels: up to 30 μM
In short: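 HeLa (WT KRAS) cells exposed to test compound for 10 min at concentrations up to 30 μM. RAS-GTP levels were measured together with the accompanying pERK1/2 T202/Y204 levels. EGF (50 ng/mL, 5 min) served as the positive control for pathway stimulation. Data are representative of two independent experiments.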

Sequence of SOS1-mediated nucleotide exchange on RAS (Q07889 564-1049 limits assumed): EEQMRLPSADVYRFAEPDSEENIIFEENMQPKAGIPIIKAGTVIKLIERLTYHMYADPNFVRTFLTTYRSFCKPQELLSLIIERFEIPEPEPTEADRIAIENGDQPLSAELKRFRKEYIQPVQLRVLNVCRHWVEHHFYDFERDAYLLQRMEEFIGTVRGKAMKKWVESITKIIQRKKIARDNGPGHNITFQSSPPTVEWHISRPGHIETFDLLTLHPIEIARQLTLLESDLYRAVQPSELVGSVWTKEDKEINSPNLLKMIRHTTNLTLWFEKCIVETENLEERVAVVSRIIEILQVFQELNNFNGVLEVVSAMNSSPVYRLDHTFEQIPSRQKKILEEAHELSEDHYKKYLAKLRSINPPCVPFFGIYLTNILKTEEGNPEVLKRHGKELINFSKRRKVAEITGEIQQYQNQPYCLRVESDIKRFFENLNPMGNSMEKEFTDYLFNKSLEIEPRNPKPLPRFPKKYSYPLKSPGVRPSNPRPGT
Sequence of SOS1-mediated nucleotide exchange on RAS (P01112 1-166 partner limits assumed): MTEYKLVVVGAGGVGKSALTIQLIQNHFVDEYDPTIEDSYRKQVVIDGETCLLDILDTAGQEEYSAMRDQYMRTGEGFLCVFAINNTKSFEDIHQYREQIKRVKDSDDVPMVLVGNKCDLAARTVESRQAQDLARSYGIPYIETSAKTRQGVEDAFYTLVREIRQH

| Structure (SMILES) | change in RAS-GTP levels [2] | also measured |
| --- | --- | --- |
| Cc1cc2ncn(Cc3ccc(F)c(Cl)c3)c2cc1C [Compound 4, 1-(3-Chloro-4-fluorobenzyl)-5,6-dimethyl-1H-benzo[d]imidazole] | – | nucleotide exchange activation ([1]; in words): negligible nucleotide exchange activation |
| Cc1cc(Cn2c(N3CC4(CNC4)C3)nc3c(-c4cncnc4C)cc(Cl)cc32)cc(C)c1F [Compound 60, 6-Chloro-1-(4-fluoro-3,5-dimethylbenzyl)-4-(4-methylpyrimidin-5-yl)-2-(2,6-diazaspiro[3.3]heptan-2-yl)-1H-benzo[d]imidazole] | only modest increases in RAS-GTP levels | – |
| Cc1cc(Cn2c(N3CC4(CNC4)C3)nc3c(N4CCN(C)CC4)cc(Cl)cc32)cc(C)c1F [Compound 64, 6-Chloro-1-(4-fluoro-3,5-dimethylbenzyl)-4-(4-methylpiperazin-1-yl)-2-(2,6-diazaspiro[3.3]heptan-2-yl)-1H-benzo[d]imidazole] | substantial increases in RAS-GTP levels at 10–30 μM | lowest concentration inducing small increases in RAS-GTP [2]: 0.3 µM |
| Cc1cc(Cn2c(N3CCNCC3)nc3c(-c4cncnc4C)cc(Cl)cc32)cc(C)c1F [Compound 55, 6-Chloro-1-(4-fluoro-3,5-dimethylbenzyl)-4-(4-methylpyrimidin-5-yl)-2-(piperazin-1-yl)-1H-benzo[d]imidazole] | only modest increases in RAS-GTP levels | – |
| Cc1cc(Cn2c(N3CCNCC3)nc3ccc(Cl)cc32)cc(C)c1F [Compound 29, 6-Chloro-1-(4-fluoro-3,5-dimethylbenzyl)-2-(piperazin-1-yl)-1H-benzo[d]imidazole] | – | EC50 [1]: < 1000 nM |
| Cc1ncncc1-c1cc(Cl)cc2c1nc(N1CC3(CNC3)C1)n2Cc1ccc(F)cc1 [Compound 61, 6-Chloro-1-(4-fluorobenzyl)-4-(4-methylpyrimidin-5-yl)-2-(2,6-diazaspiro[3.3]heptan-2-yl)-1H-benzo[d]imidazole] | only modest increases in RAS-GTP levels | – |
| Cc1cc(Cn2c(N3CCNCC3)nc3c(N4CCN(C)CC4)cc(Cl)cc32)cc(C)c1F [Compound 42, 6-Chloro-1-(4-fluoro-3,5-dimethylbenzyl)-4-(4-methylpiperazin-1-yl)-2-(piperazin-1-yl)-1H-benzo[d]imidazole] | substantial increases in RAS-GTP levels at 10–30 μM | lowest concentration inducing small increases in RAS-GTP [2]: 0.3 µM |
